Data reported in article PMC3677213 (Antiviral research, 2013).
Read-outs that look alike come from different tables or passages of the source.

Experiments:
[1] = test system: HIV-1 NL4-3 integrase N155H; format: cell-based; details: MT-4 cells; IN substitution N155H
[2] = test system: HIV-1 NL4-3 integrase Y143C; format: cell-based; details: MT-4 cells; IN substitution Y143C
[3] = test system: WT HIV-1 NL4-3; format: cell-based; details: MT-4 cells
[4] = test system: HIV-1 NL4-3 integrase T66I; format: cell-based; details: MT-4 cells; IN substitution T66I
[5] = test system: HIV-1 NL4-3 integrase E92Q/N155H; format: cell-based; details: MT-4 cells; IN substitutions E92Q/N155H
[6] = test system: SIV isolate MAC251; assay: Antiviral assay in fresh human PBMCs; format: cell-based; details: PBMC
Outline: (§1)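 Freshly isolated human PBMCs are infected with virus and cultured with test compound. Replication is measured as reverse transcriptase activity in culture supernatants, using a microtiter plate-based RT reaction. EC50 is the concentration giving 50% inhibition, as the mean of three determinations. CC50 is measured in parallel with the tetrazolium dye MTS, and therapeutic index = CC50/EC50.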

[7] = target: CYP2C19 (Homo sapiens, UniProt P33261); assay: Cytochrome P-450 isozyme inhibition assay in human liver microsomes; format: in vitro ADME
CYP2C19, sequence (P33261 whole entry): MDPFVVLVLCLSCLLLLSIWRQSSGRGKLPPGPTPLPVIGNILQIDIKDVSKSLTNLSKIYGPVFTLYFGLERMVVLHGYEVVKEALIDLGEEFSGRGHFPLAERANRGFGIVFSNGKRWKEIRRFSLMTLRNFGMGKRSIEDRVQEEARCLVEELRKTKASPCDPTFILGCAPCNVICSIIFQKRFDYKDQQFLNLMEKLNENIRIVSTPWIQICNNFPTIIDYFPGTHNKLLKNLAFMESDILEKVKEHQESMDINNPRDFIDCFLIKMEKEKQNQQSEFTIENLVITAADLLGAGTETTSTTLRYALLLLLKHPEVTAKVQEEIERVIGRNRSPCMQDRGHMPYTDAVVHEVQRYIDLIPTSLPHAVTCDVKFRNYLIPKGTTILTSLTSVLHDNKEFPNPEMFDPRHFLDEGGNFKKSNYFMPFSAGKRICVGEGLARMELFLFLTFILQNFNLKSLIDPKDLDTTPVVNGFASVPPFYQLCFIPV

[8] = test system: CYP isozymes (3A4, 2D6, 2C8, 2C9, 2C19); assay: Activation of CYP isozymes; format: in vitro ADME; details: human liver microsomes; CYP 3A4, 2D6, 2C8, 2C9, 2C19
[9] = In vitro human liver microsome stability; format: in vitro ADME
[10] = target: CYP2C8 (Homo sapiens, UniProt P10632); assay: Cytochrome P-450 isozyme inhibition assay in human liver microsomes; format: in vitro ADME
CYP2C8, sequence (P10632 whole entry): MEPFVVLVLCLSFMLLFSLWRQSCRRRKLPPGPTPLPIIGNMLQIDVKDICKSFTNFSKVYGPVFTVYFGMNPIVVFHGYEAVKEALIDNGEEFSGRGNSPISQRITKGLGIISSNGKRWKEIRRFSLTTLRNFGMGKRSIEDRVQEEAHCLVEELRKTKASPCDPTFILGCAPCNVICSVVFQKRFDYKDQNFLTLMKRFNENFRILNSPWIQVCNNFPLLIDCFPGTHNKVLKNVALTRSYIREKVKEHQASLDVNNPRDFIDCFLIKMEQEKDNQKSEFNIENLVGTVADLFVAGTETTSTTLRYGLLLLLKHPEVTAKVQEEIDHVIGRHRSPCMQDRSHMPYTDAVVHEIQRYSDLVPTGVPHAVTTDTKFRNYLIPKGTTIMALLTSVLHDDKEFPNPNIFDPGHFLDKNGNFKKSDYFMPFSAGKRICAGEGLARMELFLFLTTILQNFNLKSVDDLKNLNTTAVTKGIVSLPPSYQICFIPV

[11] = test system: HIV-1 (Group M) isolate G3, subtype G; assay: Antiviral assay in fresh human PBMCs; format: cell-based
[12] = test system: HIV-1 (Group M) isolate 93UG067, subtype D; assay: Antiviral assay in fresh human PBMCs; format: cell-based
[13] = test system: HIV-1 (Group M) isolate CMU08, subtype E; assay: Antiviral assay in fresh human PBMCs; format: cell-based
[14] = test system: HIV-1, HIV-2 and SIV isolates; assay: Antiviral assay in PBMCs, all isolates together; format: cell-based; details: PBMC, read-out: mean EC50 (± SD), all isolates
[15] = Cytotoxicity in human PBMC cultures; format: cell-based; details: peripheral blood mononuclear cells (PBMCs)
Outline: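 Freshly isolated human PBMCs are cultured with test compound. Viability is read out with the tetrazolium-based dye MTS, and CC50 is derived from that read-out.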

[16] = test system: UGT isozymes; assay: Activation of UGT isozymes in human liver microsomes; format: in vitro ADME; details: kinetic studies in human liver microsomes
[17] = test system: HIV-1 (Group M) isolate 98IN022, subtype C; assay: Antiviral assay in fresh human PBMCs; format: cell-based
[18] = target: CYP3A4 (Homo sapiens, UniProt P08684); assay: Cytochrome P-450 isozyme inhibition assay in human liver microsomes; format: in vitro ADME
CYP3A4, sequence (P08684 whole entry): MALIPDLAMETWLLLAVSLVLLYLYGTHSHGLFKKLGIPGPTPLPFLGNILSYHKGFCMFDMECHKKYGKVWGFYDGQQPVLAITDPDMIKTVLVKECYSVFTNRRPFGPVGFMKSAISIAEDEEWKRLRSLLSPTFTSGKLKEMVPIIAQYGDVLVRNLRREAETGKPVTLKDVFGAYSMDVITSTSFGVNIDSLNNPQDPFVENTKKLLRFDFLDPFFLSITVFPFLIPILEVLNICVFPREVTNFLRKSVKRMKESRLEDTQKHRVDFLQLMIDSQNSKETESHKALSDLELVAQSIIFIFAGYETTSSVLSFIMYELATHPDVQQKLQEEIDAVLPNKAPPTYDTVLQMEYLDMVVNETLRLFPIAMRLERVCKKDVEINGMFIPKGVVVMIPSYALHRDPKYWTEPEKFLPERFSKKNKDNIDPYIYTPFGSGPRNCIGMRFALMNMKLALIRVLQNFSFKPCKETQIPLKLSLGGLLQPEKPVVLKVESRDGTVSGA

[19] = test system: HIV-1 (Group M) isolate 92RW016, subtype A; assay: Antiviral assay in fresh human PBMCs; format: cell-based
[20] = test system: HIV-1 NL4-3 integrase Q148R; format: cell-based; details: MT-4 cells; IN substitution Q148R
[21] = test system: HIV-1 (Group M) isolate 93BR029, subtype F; assay: Antiviral assay in fresh human PBMCs; format: cell-based
[22] = test system: HIV-1 (Group M) isolate 91US004, subtype B; assay: Antiviral assay in fresh human PBMCs; format: cell-based
[23] = target: UGT1A1 (Homo sapiens, UniProt P22309); assay: UGT substrate activity with cDNA-expressed isozyme; format: in vitro ADME; details: UGT1A1 (BD Biosciences); HPLC
UGT1A1, sequence (P22309 26-533): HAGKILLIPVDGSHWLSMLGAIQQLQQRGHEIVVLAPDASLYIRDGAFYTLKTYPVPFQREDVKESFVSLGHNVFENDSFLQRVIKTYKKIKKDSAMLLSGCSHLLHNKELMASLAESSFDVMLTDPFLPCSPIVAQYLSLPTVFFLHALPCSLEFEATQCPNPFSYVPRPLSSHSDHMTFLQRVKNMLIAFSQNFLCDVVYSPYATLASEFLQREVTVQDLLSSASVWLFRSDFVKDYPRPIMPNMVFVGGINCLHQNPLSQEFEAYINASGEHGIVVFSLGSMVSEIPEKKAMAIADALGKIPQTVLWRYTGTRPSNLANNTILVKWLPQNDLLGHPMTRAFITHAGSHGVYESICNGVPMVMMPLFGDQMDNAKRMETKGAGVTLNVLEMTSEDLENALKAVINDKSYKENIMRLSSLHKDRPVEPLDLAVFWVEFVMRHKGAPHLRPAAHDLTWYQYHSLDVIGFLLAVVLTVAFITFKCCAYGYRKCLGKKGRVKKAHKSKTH

[24] = target: UGT1A3 (Homo sapiens, UniProt P35503); assay: UGT substrate activity with cDNA-expressed isozyme; format: in vitro ADME; details: UGT1A3 (BD Biosciences); HPLC
UGT1A3, sequence (P35503 29-534): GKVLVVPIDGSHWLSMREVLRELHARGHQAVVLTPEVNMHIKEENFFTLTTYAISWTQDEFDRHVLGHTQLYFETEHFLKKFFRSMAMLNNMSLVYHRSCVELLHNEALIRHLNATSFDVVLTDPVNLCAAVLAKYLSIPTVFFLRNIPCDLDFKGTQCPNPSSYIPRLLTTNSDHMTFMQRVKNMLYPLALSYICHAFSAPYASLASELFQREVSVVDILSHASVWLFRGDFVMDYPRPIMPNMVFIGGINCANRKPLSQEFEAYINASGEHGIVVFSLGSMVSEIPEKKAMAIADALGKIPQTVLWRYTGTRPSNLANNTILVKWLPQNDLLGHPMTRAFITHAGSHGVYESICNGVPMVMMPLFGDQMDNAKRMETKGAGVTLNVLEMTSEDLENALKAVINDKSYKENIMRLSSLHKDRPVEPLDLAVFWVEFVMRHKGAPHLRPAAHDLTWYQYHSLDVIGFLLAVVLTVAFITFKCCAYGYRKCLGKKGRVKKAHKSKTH

[25] = target: CYP2C9 (Homo sapiens, UniProt P11712); assay: Cytochrome P-450 isozyme inhibition assay in human liver microsomes; format: in vitro ADME
CYP2C9, sequence (P11712 whole entry): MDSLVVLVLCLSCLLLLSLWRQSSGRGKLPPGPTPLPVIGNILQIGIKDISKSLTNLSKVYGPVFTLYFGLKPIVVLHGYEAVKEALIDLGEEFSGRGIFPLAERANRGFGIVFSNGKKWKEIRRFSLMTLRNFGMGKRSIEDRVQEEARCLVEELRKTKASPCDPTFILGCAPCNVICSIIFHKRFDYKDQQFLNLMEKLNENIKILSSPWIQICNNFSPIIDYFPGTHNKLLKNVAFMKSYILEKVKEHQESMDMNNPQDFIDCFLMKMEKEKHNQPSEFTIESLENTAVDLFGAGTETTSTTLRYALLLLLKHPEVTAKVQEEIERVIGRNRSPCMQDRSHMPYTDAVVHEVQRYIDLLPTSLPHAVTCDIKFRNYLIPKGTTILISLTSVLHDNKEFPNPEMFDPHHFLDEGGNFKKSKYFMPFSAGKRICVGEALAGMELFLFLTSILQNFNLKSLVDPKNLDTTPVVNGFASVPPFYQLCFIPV

[26] = target: CYP2D6 (Homo sapiens, UniProt P10635); assay: as above; format: in vitro ADME
CYP2D6, sequence (P10635 whole entry): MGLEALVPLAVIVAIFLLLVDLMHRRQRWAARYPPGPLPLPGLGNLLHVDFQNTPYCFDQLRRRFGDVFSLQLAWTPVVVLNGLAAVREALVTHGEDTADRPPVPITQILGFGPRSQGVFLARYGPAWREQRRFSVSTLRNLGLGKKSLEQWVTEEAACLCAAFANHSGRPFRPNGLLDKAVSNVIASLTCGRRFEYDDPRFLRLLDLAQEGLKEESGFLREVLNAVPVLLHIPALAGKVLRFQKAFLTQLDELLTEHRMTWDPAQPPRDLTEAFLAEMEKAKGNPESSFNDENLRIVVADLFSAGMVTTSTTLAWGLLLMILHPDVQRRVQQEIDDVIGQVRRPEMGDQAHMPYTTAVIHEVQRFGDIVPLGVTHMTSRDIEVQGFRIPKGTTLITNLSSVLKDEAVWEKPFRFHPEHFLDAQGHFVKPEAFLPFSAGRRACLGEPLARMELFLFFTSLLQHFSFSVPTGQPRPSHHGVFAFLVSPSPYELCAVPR

[27] = test system: HIV-2 isolate CDC310319; assay: Antiviral assay in fresh human PBMCs; format: cell-based
Outline: as §1

[28] = test system: UGT in pooled human liver microsomes (UGT 1A1, 1A4, 1A6, 1A9 and 2B7); assay: UGT substrate activity in pooled human liver microsomes; format: in vitro ADME
[29] = test system: HIV-1 (Group M) isolate CDC310342, CRF02-AG; assay: Antiviral assay in fresh human PBMCs; format: cell-based
[30] = target: UGT1A4 (Homo sapiens, UniProt P22310); assay: UGT inhibition study with trifluoperazine as substrate; format: in vitro ADME; details: human liver microsomes
UGT1A4, sequence (P22310 29-534): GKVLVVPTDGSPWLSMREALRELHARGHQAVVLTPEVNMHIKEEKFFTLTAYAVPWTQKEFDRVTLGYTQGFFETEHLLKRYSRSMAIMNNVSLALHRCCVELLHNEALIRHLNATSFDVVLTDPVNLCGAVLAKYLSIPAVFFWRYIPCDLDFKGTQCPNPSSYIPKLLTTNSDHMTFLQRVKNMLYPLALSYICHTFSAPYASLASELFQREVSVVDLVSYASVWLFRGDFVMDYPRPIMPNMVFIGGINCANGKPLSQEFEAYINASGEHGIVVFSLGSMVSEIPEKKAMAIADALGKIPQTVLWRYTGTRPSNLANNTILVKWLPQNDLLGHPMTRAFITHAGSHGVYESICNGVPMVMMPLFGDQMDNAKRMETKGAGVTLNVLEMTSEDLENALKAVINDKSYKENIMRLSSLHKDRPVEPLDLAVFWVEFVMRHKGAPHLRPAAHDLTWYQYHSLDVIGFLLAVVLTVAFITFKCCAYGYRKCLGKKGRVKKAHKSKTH
Outline: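 Pooled human liver microsomes (0.2 mg/mL protein) were held with alamethicin (0.024 mg/mg protein) in 100 mM potassium phosphate, pH 7.4, with 5 mM MgCl2 at 0 °C for 15 min. Test compound in DMSO (0 to 300 μM) and trifluoperazine substrate were added, with organic solvent <1.6%. Mixtures were preincubated 3 min at 37 °C, then started with UDPGA (final 4 mM) and run 15 min. Acetonitrile stop, centrifugation, HPLC-UV of supernatant.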

[31] = Human immunodeficiency virus 1, PBMC, in Homo sapiens, read-out: EC50 (± SD)

With `Cc1cn([C@H]2C[C@H](N=[N+]=[N-])[C@@H](CO)O2)c(=O)[nH]c1=O` [AZT] the “EC50 fold change compared to wild-type virus” value (“EC50 fold change” below) [1] was 3.29, the “EC50 fold change” value [2] was 1.18 and the “EC50 fold change” value [3] was 1.0. For the same compound, the “EC50 fold change” value [4] was 1.0 and the “EC50 fold change” value [5] was 3.45.

With `O=C(C=C(O)c1cc(Cc2c(F)cccc2F)cn(Cc2ccccc2F)c1=O)C(=O)NN1CCCC1=O` [Compound 1, 4-(5-(2,6-difluorobenzyl)-1-(2-fluorobenzyl)-2-oxo-1,2-dihydropyridin-3-yl)-4-hydroxy-2-oxo-N-(2-oxopyrrolidin-1-yl)but-3-enamide] the “Therapeutic Index (CC50/EC50)” value ([6]; SIV isolate MAC251) was 5,037, the EC50 ([6]; Simian immunodeficiency virus, in Homo sapiens, read-out: EC50 (± SD)) was 19.1 nM and the IC50 [7] was > 200000 nM. The “activation of CYP isozymes” value [8] was “not an activator”, the “EC50 fold change” value [1] was 8.20 and the “stability in pooled human liver microsomes” value ([9]; 50 μM, 0.5 mg/mL protein, NADPH, 37 °C) was “relatively stable”. The IC50 [10] was > 200000 nM, the “EC50 fold change” value [2] was 1.87 and the “EC50 fold change” value [3] was 1.0. The EC50 [11, 31] was 34.9 nM, the “Therapeutic Index (CC50/EC50)” value ([11]; PBMC, isolate G3, subtype G) was 2,756 and the EC50 [12, 31] was 48.5 nM. The “Therapeutic Index (CC50/EC50)” value ([12]; PBMC, isolate 93UG067, subtype D) was 1,984, the EC50 [13, 31] was 52.4 nM and the “Therapeutic Index (CC50/EC50)” value ([13]; PBMC, isolate CMU08, subtype E) was 1,836. The EC50 [14] was 35 nM, the CC50 [15] was 96200 nM and the “activation of UGT isozymes” value [16] was “no indication of the activation”. For the same compound, the EC50 [17, 31] was 29.8 nM, the “Therapeutic Index (CC50/EC50)” value ([17]; PBMC, isolate 98IN022, subtype C) was 3,228 and the IC50 [18] was > 200000 nM. The EC50 [19, 31] was 20.8 nM, the “Therapeutic Index (CC50/EC50)” value ([19]; PBMC, isolate 92RW016, subtype A) was 4,625 and the “EC50 fold change” value [20] was 18.8. For the same compound, the EC50 [21, 31] was 18.3 nM, the “Therapeutic Index (CC50/EC50)” value ([21]; PBMC, isolate 93BR029, subtype F) was 5,257 and the EC50 [22, 31] was 6.89 nM. For the same compound, the “Therapeutic Index (CC50/EC50)” value ([22]; PBMC, isolate 91US004, subtype B) was 13,962, the “Glucuronide (formed)” value [23] was “None^a” and the “EC50 fold change” value [4] was 5.20. For the same compound, the “Glucuronide (formed)” value [24] was “None^a”, the IC50 [25] was > 200000 nM and the inhibition at 30 min, 200 μM ([25]; human, liver microsomes, pH 7.4, probe tolbutamide 500 μM) was 15.5%. The IC50 [26] was > 200000 nM, the EC50 ([27]; Human immunodeficiency virus 2, PBMC, in Homo sapiens, read-out: EC50 (± SD)) was 86 nM and the “Therapeutic Index (CC50/EC50)” value ([27]; PBMC, HIV-2 isolate CDC310319) was 1,119. For the same compound, the “EC50 fold change” value [5] was 6.13, the “Glucuronide (formed)” value [28] was “None^a” and the EC50 [29, 31] was 33.4 nM. The “Therapeutic Index (CC50/EC50)” value ([29]; PBMC, isolate CDC310342, CRF02-AG) was 2,880 and the “inhibition of UGT1A4” value [30] was “not an inhibitor”.

In the case of `COc1cc2c(cc1Cc1cccc(Cl)c1F)c(=O)c(C(=O)O)cn2[C@H](CO)C(C)C` [Elvitegravir, elvitegravir], the “EC50 fold change” value [1] is reported as 200, the “EC50 fold change” value [2] is reported as 46.7 and the “EC50 fold change” value [3] is reported as 1.0. For the same compound, the “EC50 fold change” value [20] was 96.1, the “EC50 fold change” value [4] was 5.5 and the “EC50 fold change” value [5] was 134.

With `C[C@]12CC[C@@H]3c4ccc(O)cc4CC[C@H]3[C@@H]1CC[C@@H]2O` [Estradiol, reference compound] the “Glucuronide (formed)” value [23] was “Glucuronide” and the “Glucuronide (formed)” value [28] was “Glucuronides (two)”.

For `Cc1cc(=O)oc2cc(O)ccc12` [Methylumbelliferone, 4-methylumbelliferone], the “Glucuronide (formed)” value [28] was “Glucuronide”.

In the case of `CN1CCN(CCCN2c3ccccc3Sc3ccc(C(F)(F)F)cc32)CC1` [Trifluoperazine], the “Glucuronide (formed)” value ([28]; pHLM (Xenotech), HPLC) is reported as “N-Glucuronide”.

In the case of `Cc1ncc2n1-c1ccc(Cl)cc1C(c1ccccc1F)=NC2` [midazolam], the remaining at 1 h ([9]; human, microsomes, pH 7.4) is reported as 61.5% and the Km ([9]; human, pH 7.4) is reported as 2.52 µM.
